# Test results published in ChEMBL document CHEMBL3407342, “Prodrugs of reverse fosmidomycin analogues” (J Med Chem, 2015).
# Experiments:
# Plasmodium falciparum [1] = assay: Antiplasmodial activity against blood stage forms of multidrug-resistant Plasmodium falciparum Dd2 incubated for 3 days by HRP2 detection based ELISA method; assay type: functional, organism-based; conditions: Dd2, 72 h
# Summary of the method: (§1)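 Asexual blood-stage P. falciparum kept in continuous culture. Proliferation read by HRP2 ELISA. Each test used 12 serial dilutions. Values are means of at least two independent experiments, each run in duplicate.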
# Plasmodium falciparum [2] = assay: Antiplasmodial activity against blood stage forms of chloroquine-sensitive Plasmodium falciparum D10 incubated for 3 days by HRP2 detection based ELISA method; assay type: functional, organism-based; conditions: D10, 72 h; summary of the method: as §1
# [3] = Inhibition of recombinant Plasmodium falciparum IspC using [3,4,5-13C3]1-Deoxy-D-xylulose 5-phosphate substrate by photometric assay
# Summary of the method: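 Pf IspC inhibition values are mean ± SD from nine or more data points, obtained by nonlinear regression analysis.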
# Plasmodium falciparum [4] = assay: Antimalarial activity against Plasmodium falciparum infected in SCID mouse engrafted with human erythrocytes assessed as reduction in parasitemia at 50 mg/kg, ip qd for 4 days relative to control; assay type: functional; set-up: scale not given: the % may be the effect or the level left; conditions: route intraperitoneal
# Summary of the method: (§2)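 P. falciparum SCID mouse model with treated groups of 2 mice and a control group of 5. Dosed orally or intraperitoneally once daily on days 3, 4, 5 and 6 after infection. Blood collected on day 4 after the first treatment; parasitized erythrocytes counted as % relative to control.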
# Plasmodium berghei [5] = assay: Antimalarial activity against Plasmodium berghei infected in NMRI mouse assessed as reduction in parasitemia at 50 mg/kg, po qd for 4 days starting 4 hrs post infection measured on 96 hrs post infection relative to control; assay type: functional; set-up: scale not given: the % may be the effect or the level left
# Summary of the method: (§3)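 Peters 4-day suppressive test in P. berghei-infected mice, 50 mg/kg once daily orally or intraperitoneally at 4, 24, 48 and 72 h after infection. Compound dissolved or suspended in 70:30 Tween 80/ethanol, then diluted 10× with water. Groups of 3 mice. Blood taken on day 4 (96 h). Activity is the difference in mean % parasitaemia between control and treated groups, as a percent of control.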
# Plasmodium berghei [6] = assay: Antimalarial activity against Plasmodium berghei infected in NMRI mouse assessed as mean survival time at 50 mg/kg, po qd for 4 days starting 4 hrs post infection measured on 96 hrs post infection (reference value: 4 days); assay type: functional
# Summary of the method: (§4)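 Standard 4-day Peters test in P. berghei-infected mice. Compounds dissolved or suspended in 70:30 Tween 80/ethanol, then diluted 10× with water. Given at 50 mg/kg once daily, orally or intraperitoneally, at 4, 24, 48 and 72 h postinfection (n = 3 mice per group). Blood collected at 96 h. Mean survival time reported; […].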
# Plasmodium berghei [7] = assay: Antimalarial activity against Plasmodium berghei infected in NMRI mouse assessed as reduction in parasitemia at 50 mg/kg, ip qd for 4 days starting 4 hrs post infection measured on 96 hrs post infection relative to control; assay type: functional; set-up: scale not given: the % may be the effect or the level left; conditions: route intraperitoneal; summary of the method: as §3
# HeLa = assay: Cytotoxicity against human HeLa cells; assay type: cell-based
# Summary of the method: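 HeLa cytotoxicity values are the mean of two duplicate determinations.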
# Plasmodium berghei [8] = assay: Antimalarial activity against Plasmodium berghei infected in NMRI mouse assessed as mean survival time at 50 mg/kg, ip qd for 4 days starting 4 hrs post infection measured on 96 hrs post infection (reference value: 4 days); assay type: functional; conditions: route intraperitoneal; summary of the method: as §4
# [9] = Selectivity index, ratio of IC50 for human HeLa cells to IC50 for blood stage forms of multidrug-resistant Plasmodium falciparum Dd2; assay type: toxicity, cell-based; conditions: HeLa cells versus blood stage Plasmodium falciparum Dd2, read-out: Ratio IC50
# Summary of the method: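 Index computed as HeLa cell IC50 divided by P. falciparum Dd2 IC50. HeLa values are means of two duplicate determinations.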
# Plasmodium falciparum [10] = assay: Antiplasmodial activity against blood stage forms of chloroquine-sensitive Plasmodium falciparum 3D7 incubated for 3 days by HRP2 detection based ELISA method; assay type: functional, organism-based; conditions: 3D7, 72 h; summary of the method: as §1
# Plasmodium falciparum [11] = assay: Antimalarial activity against Plasmodium falciparum infected in SCID mouse engrafted with human erythrocytes assessed as reduction in parasitemia at 50 mg/kg, po qd for 4 days relative to control; assay type: functional; set-up: scale not given: the % may be the effect or the level left; summary of the method: as §2
# Plasmodium berghei [12] = assay: Antimalarial activity against Plasmodium berghei infected in NMRI mouse assessed as mean survival time at 30 mg/kg, po qd for 4 days starting 4 hrs post infection measured on 96 hrs post infection (reference value: 4 days); assay type: functional
# Plasmodium berghei [13] = assay: Antimalarial activity against Plasmodium berghei infected in NMRI mouse assessed as reduction in parasitemia at 30 mg/kg, po qd for 4 days starting 4 hrs post infection measured on 96 hrs post infection relative to control; assay type: functional; set-up: scale not given: the % may be the effect or the level left
# Plasmodium falciparum [14] = assay: Antimalarial activity against Plasmodium falciparum infected in SCID mouse engrafted with human erythrocytes assessed as reduction in parasitemia at 5 mg/kg, po qd for 4 days relative to control; assay type: functional; set-up: scale not given: the % may be the effect or the level left
# Plasmodium falciparum [15] = assay: Antimalarial activity against Plasmodium falciparum infected in SCID mouse engrafted with human erythrocytes assessed as reduction in parasitemia at 13 mg/kg, po qd for 4 days relative to control; assay type: functional; set-up: scale not given: the % may be the effect or the level left
SMILES,IC50 (Plasmodium falciparum [1]),IC50 (Plasmodium falciparum [2]),IC50 [3],IC50 (HeLa),selectivity ratio [9],IC50 (Plasmodium falciparum [10]),other results
O=C(CCC(c1ccc(F)c(F)c1)P(=O)(O)O)NO (stereo not given),650 nM,210 nM,0.0028 µM,–,–,–,–
CN(O)C(=O)CCC(c1ccc(F)c(F)c1)P(=O)(O)O (stereo not given),–,83 nM,0.0034 µM,> 1000 µM,> 2500,–,Activity (Plasmodium falciparum [4]): 0%; Activity (Plasmodium berghei [5]): 57%; Survival (Plasmodium berghei [6]): 6 days; Activity (Plasmodium berghei [7]): 62%; Survival (Plasmodium berghei [8]): 6.7 days
CN(O)C(=O)COC(c1ccc(F)c(F)c1)P(=O)(O)O (stereo not given),–,520 nM,0.012 µM,> 1000 µM,> 7690,–,–
CC(=O)N(O)CCCP(=O)(OCOC(=O)C(C)(C)C)OCOC(=O)C(C)(C)C,28 nM,–,–,–,–,41 nM,–
CC(C)(C)C(=O)OCOP(=O)(CCCN(O)C=O)OCOC(=O)C(C)(C)C,490 nM,1800 nM,–,–,–,480 nM,–
CCCCOC(=O)OCOP(=O)(OCOC(=O)OCCCC)C(CCC(=O)NO)c1ccc(F)c(F)c1 (stereo not given),9 nM,100 nM,> 1000 µM,–,–,39 nM,–
CCCCOC(=O)OCOP(=O)(OCOC(=O)OCCCC)C(CCC(=O)N(C)O)c1ccc(F)c(F)c1 (stereo not given),5 nM,–,> 1000 µM,190 µM,38000,13 nM,–
CCCCOC(=O)OCOP(=O)(OCOC(=O)OCCCC)C(OCC(=O)N(C)O)c1ccc(F)c(F)c1 (stereo not given),9 nM,31 nM,–,190 µM,21100,14 nM,–
CC(C)OC(=O)OCOP(=O)(OCOC(=O)OC(C)C)C(CCC(=O)NO)c1ccc(F)c(F)c1 (stereo not given),29 nM,–,> 1000 µM,–,–,49 nM,–
CC(C)OC(=O)OCOP(=O)(OCOC(=O)OC(C)C)C(CCC(=O)N(C)O)c1ccc(F)c(F)c1 (stereo not given),7 nM,–,887 µM,–,–,8 nM,–
CC(C)OC(=O)OCOP(=O)(OCOC(=O)OC(C)C)C(OCC(=O)N(C)O)c1ccc(F)c(F)c1 (stereo not given),29 nM,31 nM,–,–,–,35 nM,–
CC(=O)ON(C)C(=O)CCC(c1ccc(F)c(F)c1)P(=O)(OCOC(=O)OC(C)C)OCOC(=O)OC(C)C (stereo not given),8 nM,61 nM,–,188 µM,23500,13 nM,–
CCOC(=O)ON(C)C(=O)CCC(c1ccc(F)c(F)c1)P(=O)(OCOC(=O)OC(C)C)OCOC(=O)OC(C)C (stereo not given),18 nM,130 nM,> 1000 µM,205 µM,11400,28 nM,–
CCNC(=O)ON(C)C(=O)CCC(c1ccc(F)c(F)c1)P(=O)(OCOC(=O)OC(C)C)OCOC(=O)OC(C)C (stereo not given),12 nM,72 nM,> 1000 µM,168 µM,14000,14 nM,Activity (Plasmodium falciparum [11]): 0%
CC(C)OC(=O)OCOP(=O)(OCOC(=O)OC(C)C)C(CCC(=O)N(C)OC(=O)C(C)(C)C)c1ccc(F)c(F)c1 (stereo not given),34 nM,220 nM,> 1000 µM,–,–,43 nM,–
"O[C@@H](c1cc(C(F)(F)F)nc2c(C(F)(F)F)cccc12)[C@H]1CCCCN1 (relative stereo) [(S,R)-MEFLOQUINE]",–,–,–,–,–,–,Survival (Plasmodium berghei [12]): 29 days; Activity (Plasmodium berghei [13]): 99.9%
C[C@H]1[C@H](OC(=O)CCC(=O)O)O[C@@H]2O[C@@]3(C)CC[C@H]4[C@H](C)CC[C@@H]1[C@@]24OO3 [ARTESUNATE],–,–,–,–,–,–,Survival (Plasmodium berghei [12]): 10 days; Activity (Plasmodium falciparum [14]): 90%; Activity (Plasmodium falciparum [15]): 90%; Activity (Plasmodium berghei [13]): 99%
CCN(CC)CCCC(C)Nc1ccnc2cc(Cl)ccc12 (stereo not given) [CHLOROQUINE],–,–,–,–,–,–,Activity (Plasmodium falciparum [14]): 90%; Activity (Plasmodium falciparum [15]): 90%
O=CN(O)CCCP(=O)(O)O [FOSMIDOMYCIN],–,1300 nM,0.16 µM,–,–,–,–
CC(=O)N(O)CCCP(=O)(O)O [FR-900098],160 nM,350 nM,0.015 µM,–,–,160 nM,–
